Measured values taken from paper PMC6926016 (Proceedings of the National Academy of Sciences of the …, 2019).

Columns and labels:
Format in all cases: cell-based
Settings in all cases: Ca2+ assay
[1] = molecular target: human TRPA1 (Homo sapiens, UniProt O75762); assay: Calcium influx assay in HEK-293F cells transiently expressing human TRPA1
[2] = molecular target: rat TRPA1 (Rattus norvegicus, UniProt Q6RI86); assay: Calcium influx assay, rat TRPA1
How it was run: (§1)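 TRPA1 orthologue cDNAs in pcDNA3.1 Hygro, transiently transfected, each construct tested in at least 2 independent transfections. Fluorescence Ca2+ influx (RFU) read in Hanks balanced salt solution with 1.26 mM Ca2+ and 1.0 mM Mg2+.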

[3] = molecular target: dog TRPA1 (Canis lupus familiaris, UniProt A0A8I3Q1Q7); assay: Calcium influx assay, dog TRPA1
Sequence of dog TRPA1 (A0A8I3Q1Q7 1-1118): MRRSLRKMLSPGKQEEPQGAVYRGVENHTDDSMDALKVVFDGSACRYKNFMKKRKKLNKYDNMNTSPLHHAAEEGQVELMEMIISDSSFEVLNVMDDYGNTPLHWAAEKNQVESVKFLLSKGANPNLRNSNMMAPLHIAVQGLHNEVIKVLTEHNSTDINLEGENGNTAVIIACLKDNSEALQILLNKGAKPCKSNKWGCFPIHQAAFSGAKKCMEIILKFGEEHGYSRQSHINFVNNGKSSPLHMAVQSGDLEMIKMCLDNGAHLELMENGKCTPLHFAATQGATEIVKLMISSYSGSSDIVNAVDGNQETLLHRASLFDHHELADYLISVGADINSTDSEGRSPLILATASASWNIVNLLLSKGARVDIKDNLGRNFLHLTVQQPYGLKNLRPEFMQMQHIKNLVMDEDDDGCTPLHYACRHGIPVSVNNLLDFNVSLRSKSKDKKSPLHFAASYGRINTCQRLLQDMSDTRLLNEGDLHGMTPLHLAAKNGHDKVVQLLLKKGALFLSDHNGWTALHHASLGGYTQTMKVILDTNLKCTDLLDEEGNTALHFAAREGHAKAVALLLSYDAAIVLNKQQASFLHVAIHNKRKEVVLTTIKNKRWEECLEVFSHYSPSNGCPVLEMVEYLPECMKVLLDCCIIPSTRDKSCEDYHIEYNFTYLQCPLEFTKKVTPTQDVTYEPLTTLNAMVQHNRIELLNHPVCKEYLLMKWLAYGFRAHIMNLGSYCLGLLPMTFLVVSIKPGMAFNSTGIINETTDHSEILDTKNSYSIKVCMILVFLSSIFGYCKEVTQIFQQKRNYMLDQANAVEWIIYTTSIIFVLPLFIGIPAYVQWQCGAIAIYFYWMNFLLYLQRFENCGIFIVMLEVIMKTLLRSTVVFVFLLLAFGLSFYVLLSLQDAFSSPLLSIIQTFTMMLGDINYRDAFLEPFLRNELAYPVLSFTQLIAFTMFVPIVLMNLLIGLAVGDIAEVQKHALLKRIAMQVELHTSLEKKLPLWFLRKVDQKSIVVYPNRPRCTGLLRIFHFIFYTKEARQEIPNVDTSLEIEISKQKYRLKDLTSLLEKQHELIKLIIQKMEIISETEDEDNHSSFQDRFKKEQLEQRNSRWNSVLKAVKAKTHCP
How it was run: as §1

[4] = molecular target: guinea pig TRPA1 (Cavia porcellus, UniProt H0VJD1); assay: Calcium influx assay, guinea pig TRPA1
Sequence of guinea pig TRPA1 (H0VJD1 1-991): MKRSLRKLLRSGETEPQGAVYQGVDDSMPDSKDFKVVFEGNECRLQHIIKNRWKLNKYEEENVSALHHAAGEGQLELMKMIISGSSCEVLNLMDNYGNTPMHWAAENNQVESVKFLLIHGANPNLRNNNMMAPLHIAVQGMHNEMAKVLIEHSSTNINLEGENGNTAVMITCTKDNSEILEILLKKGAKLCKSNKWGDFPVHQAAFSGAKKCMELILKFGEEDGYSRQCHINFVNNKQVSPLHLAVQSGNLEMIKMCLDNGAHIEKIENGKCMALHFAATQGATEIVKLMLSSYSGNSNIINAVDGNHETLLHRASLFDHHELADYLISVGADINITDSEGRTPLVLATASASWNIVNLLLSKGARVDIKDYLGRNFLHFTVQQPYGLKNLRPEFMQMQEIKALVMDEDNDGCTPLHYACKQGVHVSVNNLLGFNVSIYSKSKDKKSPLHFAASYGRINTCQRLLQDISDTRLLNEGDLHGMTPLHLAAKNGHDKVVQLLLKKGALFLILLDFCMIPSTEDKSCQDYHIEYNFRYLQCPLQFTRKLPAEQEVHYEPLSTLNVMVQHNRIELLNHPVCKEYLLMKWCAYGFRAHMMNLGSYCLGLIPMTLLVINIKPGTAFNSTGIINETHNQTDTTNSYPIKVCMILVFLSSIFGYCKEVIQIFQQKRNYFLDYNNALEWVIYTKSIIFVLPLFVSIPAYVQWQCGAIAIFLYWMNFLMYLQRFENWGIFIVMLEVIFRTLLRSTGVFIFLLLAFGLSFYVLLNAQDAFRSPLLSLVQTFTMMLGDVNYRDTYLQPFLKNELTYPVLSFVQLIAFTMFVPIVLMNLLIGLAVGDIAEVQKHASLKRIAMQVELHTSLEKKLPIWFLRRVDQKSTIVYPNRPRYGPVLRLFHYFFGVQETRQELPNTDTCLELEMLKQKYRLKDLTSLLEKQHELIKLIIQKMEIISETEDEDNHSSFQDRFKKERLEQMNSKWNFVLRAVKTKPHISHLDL
How it was run: as §1

[5] = system: chicken TRPA1; assay: Calcium influx assay, chicken TRPA1
How it was run: as §1

Sequence of human TRPA1 (O75762 whole entry): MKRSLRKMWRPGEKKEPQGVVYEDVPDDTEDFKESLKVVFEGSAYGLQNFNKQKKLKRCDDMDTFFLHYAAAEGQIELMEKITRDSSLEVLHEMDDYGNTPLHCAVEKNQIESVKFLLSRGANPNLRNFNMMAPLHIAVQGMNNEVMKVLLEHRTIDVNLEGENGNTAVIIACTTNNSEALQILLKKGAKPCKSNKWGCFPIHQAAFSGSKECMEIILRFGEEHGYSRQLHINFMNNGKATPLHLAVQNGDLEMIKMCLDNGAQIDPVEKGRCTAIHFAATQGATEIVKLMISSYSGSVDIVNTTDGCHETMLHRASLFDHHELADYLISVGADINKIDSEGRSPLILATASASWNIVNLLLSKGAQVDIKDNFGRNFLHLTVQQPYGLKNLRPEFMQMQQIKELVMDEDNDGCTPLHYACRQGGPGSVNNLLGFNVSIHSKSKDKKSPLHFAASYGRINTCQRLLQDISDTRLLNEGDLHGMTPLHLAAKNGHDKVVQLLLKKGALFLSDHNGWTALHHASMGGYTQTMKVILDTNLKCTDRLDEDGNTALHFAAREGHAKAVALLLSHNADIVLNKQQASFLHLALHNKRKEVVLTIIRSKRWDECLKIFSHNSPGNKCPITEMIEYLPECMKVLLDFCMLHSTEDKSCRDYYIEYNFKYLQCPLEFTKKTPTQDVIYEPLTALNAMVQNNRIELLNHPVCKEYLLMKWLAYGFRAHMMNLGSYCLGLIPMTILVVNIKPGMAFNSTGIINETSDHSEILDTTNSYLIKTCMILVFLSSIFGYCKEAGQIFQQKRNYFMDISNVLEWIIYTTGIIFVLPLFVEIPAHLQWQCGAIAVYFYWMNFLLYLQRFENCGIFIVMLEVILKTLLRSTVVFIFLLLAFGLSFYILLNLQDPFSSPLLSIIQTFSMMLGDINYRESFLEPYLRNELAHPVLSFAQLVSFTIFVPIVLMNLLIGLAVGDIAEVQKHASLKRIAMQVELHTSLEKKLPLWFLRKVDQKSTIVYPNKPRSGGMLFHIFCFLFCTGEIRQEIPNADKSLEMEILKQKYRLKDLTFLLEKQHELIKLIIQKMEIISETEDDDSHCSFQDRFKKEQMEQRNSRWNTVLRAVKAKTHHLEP
Sequence of rat TRPA1 (Q6RI86 whole entry): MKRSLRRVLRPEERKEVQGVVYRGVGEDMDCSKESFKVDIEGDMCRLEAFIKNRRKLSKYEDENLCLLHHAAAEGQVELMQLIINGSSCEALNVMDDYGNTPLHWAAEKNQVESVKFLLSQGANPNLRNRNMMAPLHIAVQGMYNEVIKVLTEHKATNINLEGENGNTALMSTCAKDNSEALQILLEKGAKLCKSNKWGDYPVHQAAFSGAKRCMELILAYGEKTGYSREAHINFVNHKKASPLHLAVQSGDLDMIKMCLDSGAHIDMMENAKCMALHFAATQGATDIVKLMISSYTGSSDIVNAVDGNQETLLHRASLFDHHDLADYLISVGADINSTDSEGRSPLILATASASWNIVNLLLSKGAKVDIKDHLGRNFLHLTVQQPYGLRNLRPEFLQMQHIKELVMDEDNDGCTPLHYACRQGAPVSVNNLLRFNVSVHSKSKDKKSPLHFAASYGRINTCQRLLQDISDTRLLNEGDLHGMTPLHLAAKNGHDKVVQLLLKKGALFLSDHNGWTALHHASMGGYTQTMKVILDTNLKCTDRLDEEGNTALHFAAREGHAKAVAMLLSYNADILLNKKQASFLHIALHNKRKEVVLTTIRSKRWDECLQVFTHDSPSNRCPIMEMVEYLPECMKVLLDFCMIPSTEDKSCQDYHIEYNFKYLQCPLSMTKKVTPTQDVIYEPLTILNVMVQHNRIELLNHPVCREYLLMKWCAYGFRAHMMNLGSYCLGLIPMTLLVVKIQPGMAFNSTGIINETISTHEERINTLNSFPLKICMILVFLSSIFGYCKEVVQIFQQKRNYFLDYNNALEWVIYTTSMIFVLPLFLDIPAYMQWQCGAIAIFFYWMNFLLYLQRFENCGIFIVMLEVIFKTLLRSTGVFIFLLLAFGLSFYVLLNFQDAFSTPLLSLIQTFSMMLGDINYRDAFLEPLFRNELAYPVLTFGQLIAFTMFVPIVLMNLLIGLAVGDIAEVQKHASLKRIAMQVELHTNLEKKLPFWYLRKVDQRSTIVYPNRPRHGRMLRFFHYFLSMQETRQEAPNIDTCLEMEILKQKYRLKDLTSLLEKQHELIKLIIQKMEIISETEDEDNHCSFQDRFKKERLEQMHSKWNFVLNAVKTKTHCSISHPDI

C=CCN=C=S [AITC, allyl isothiocyanate]
Hill slope ([1]; concentration-response, human TRPA1): 1.4 | activation of human TRPA1 ([1]; species comparison): robust response | activation of rat TRPA1 [2]: robust response | activation of dog TRPA1 [3]: robust response | activation of guinea pig TRPA1 [4]: robust response | activation of chicken TRPA1 [5]: robust response
